TRPC4 potent: allosteric potentiators of mouse TRPC4 channel; Q9QUQ5; HEK293 TRPC4beta/mu-opioid, DAMGO EC20, Fluo-4 Ca2+ flux; hits give high values; B-score at 10 µM; actives 0.42% (n = 310,000);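 active means B-score of calcium response area above 5 SD of library B-scores, with initial fluorescence ratio within 5 SD of library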;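 further: B-score of integrated fluorescence ratio over time as area under calcium response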
Target sequence (Q9QUQ5 whole entry, looked up): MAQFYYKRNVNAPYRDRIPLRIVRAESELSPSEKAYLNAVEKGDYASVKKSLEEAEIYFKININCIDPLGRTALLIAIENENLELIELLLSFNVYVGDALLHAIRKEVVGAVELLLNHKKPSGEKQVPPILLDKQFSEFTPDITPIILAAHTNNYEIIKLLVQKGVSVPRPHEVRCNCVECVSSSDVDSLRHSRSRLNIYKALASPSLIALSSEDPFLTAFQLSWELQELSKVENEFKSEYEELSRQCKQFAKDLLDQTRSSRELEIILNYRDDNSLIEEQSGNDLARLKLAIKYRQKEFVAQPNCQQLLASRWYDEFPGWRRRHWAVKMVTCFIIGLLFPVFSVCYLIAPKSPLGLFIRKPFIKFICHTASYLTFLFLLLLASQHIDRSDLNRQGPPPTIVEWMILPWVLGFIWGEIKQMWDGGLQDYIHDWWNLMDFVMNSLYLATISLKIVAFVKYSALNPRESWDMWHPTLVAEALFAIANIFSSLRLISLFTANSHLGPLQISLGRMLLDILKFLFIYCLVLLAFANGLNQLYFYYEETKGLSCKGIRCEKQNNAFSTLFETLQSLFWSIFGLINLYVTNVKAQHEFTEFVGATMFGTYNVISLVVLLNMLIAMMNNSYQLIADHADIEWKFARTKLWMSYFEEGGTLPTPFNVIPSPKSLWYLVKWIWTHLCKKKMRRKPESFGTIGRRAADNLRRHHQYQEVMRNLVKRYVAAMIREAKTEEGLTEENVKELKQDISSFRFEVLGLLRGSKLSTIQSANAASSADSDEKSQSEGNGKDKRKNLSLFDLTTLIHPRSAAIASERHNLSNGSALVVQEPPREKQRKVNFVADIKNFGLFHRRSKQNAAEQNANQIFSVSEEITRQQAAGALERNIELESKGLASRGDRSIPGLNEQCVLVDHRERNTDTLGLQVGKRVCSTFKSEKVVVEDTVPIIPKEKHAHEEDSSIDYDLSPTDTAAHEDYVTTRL
TRPC6 inhibitor: mouse TRPC6 channel inhibition. Q61143. HEK293-TRPC6, membrane potential dye, ACh-evoked depolarization; hits give low values. B-score at 10 µM. actives 1.1% (n = 310,000);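 active means B-score under library mean minus 3 SD, initial fluorescence not abnormally high, positive integrated signal ratio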;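 further: B-score derived from integrated fluorescence ratio over the kinetic read; more negative B-score means stronger inhibition of depolarization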
TRPC4 act: TRPC4 (mouse) channel activation. Q9QUQ5. HEK293 TRPC4beta/mu-opioid, Fluo4 calcium fluorescence; hits give high values. B-score at 10 µM. actives 0.49% (n = 310,000);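 active means B-score above 5 SD of library B-scores, and initial fluorescence ratio not above library mean plus 5 SD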;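 further: positive B-score marks a calcium rise read as TRPC4 activation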
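Material: TRPC4beta and mu-opioid receptor HEK293 stable cells | Incubation: 45 min room-temperature Fluo4 loading, 110 s read | Detection: Kinetic Fluo4 calcium fluorescence | Measure: Integrated baseline-normalised fluorescence ratio, converted to per-well B score | Benchmarks: Low control buffer alone, high control maximal DAMGO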
TRPC4 block: blocks the mouse TRPC4 cation channel; HEK293 TRPC4beta/mu-opioid, DAMGO-evoked Fluo4 calcium flux; hits give low values; B-score at 10 µM; actives 0.39% (n = 300,000); AID 2247;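 active means B-score over 3 SD under the library average, no early fluorescence shift, positive overall ratio signal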
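Assay system – HEK293 line stably carrying TRPC4beta and mu-opioid receptor · Doses – single dose · Detection – Fluo4 calcium-dye fluorescence, kinetic read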
TRPC6 act: activates the mouse TRPC6 cation channel; B-score at 10 µM; actives 0.13% (n = 310,000); HEK293-TRPC6 membrane potential dye fluorescence; hits give high values;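 active means B-score of the integrated fluorescence ratio above library mean plus 3 SD, and starting fluorescence ratio within library mean plus 5 SD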;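 further: higher score means more depolarization so channel activation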
TRPC4 spec 2: mouse TRPC4 off-target activity of TRPC6 inhibitors, second screen | shares compounds with TRPC6 inhibitor | inhibition, % at 10 µM | actives 42% (n = 920) | AID 2776 | HEK293 TRPC4/MOR, membrane potential dye fluorescence; channel activated by saturating DAMGO dose;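 active means compounds whose fluorescence signal differed from control wells by over 3 SD, either direction, in both duplicate plates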
TRPC4 spec: selectivity of TRPC6 inhibitors: effect on mouse TRPC4; shares compounds with TRPC6 inhibitor; HEK293 TRPC4/mu-opioid, membrane potential fluorescence; activity change, negative = inhibition, % at 10 µM; actives 61% (n = 920); AID 2777;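 active means rise or fall in signal beyond 3 SD of buffer-only wells in both replicate plates, either sign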;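 further: integrated kinetic ratio of fluorescence range over baseline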
HEK293 MPD ctr 2-1: second counter-screen for TRPC6 inhibitors: parental HEK293 cells. shares compounds with TRPC6 inhibitor. parental HEK293 membrane potential dye fluorescence; maximal acetylcholine challenge after compound addition. signal change vs control, % at 10 µM. actives 31% (n = 920);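 active means membrane potential signal moving either way by over 3 SD of the maximum-effect control, in both duplicate plates, meaning non-specific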
HEK293 MPD ctr-1: parental HEK293 nonspecific activity of TRPC6 inhibitors; actives 60% (n = 920); AID 2780; membrane potential signal change, % at 10 µM; shares compounds with TRPC6 inhibitor; parental HEK293 membrane potential dye fluorescence;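 active means membrane potential signal shifting up or down by more than 3 SD of buffer-only wells, on both duplicate plates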
HEK293 MPD ctr-2: counter-screen for TRPC6 modulators: effect in parental HEK293 cells; shares compounds with TRPC6 inhibitor; membrane potential dye fluorescence; membrane potential signal change, % at 10 µM; actives 51% (n = 2,400); AID 488924;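 active means membrane potential signal moves up or down beyond 5 SD from buffer-only wells, on both duplicate plates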
HEK293 MPD ctr 2-2: second counter-screen for TRPC6 modulators: effect in parental HEK293 cells | shares compounds with TRPC6 inhibitor | membrane potential dye fluorescence; after compound, maximal acetylcholine stimulation | inhibition, % at 10 µM | actives 14% (n = 2,400);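 active means membrane potential signal drops by more than 5 SD from the mean control signal, in both duplicate plates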;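 further: plate controls were acetylcholine ECmax control wells for no effect and buffer only wells for full effect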
TRPC4/MOR mod: tests whether TRPC6 modulators also affect mouse TRPC4; shares compounds with TRPC6 inhibitor; HEK293 TRPC4/mu-opioid, membrane potential fluorescence; percent change from control (negative = decrease, positive = increase), % at 10 µM; actives 69% (n = 2,400); AID 488927;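 active means membrane potential signal moved up or down beyond 5 SD of buffer control wells, in both duplicate plates, actives on both sides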;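 further: plate controls were assay buffer wells for no effect and DAMGO maximal-effect wells for full effect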
TRPC4 ctr inh 2: second check of whether TRPC6 modulators also affect mouse TRPC4; shares compounds with TRPC6 inhibitor; HEK293 TRPC4/mu-opioid, membrane potential dye fluorescence; stimulated with maximal-effect DAMGO; inhibition, % at 10 µM; actives 55% (n = 2,400); AID 488928;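 active means drop in membrane potential signal beyond 5 SD of the control wells in both duplicate plates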;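 further: TRPC4 counter screen for TRPC6 hits run under conditions tuned for TRPC6 not TRPC4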
TRPC6 block conf: mouse TRPC6 inhibitor confirmation; AID 488960; inhibition, % at 10 µM; HEK293-TRPC6, membrane potential dye, ACh-evoked depolarization; actives 43% (n = 3,300); shares compounds with TRPC6 inhibitor;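 active means fluorescence ratio falls more than 5 SD below the full-stimulation control mean, in both duplicate runs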;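 further: integrated fluorescence ratio of peak minus minimum over baseline after agonist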
TRPC6 act conf: mouse TRPC6 activator confirmation. actives 11% (n = 2,800). shares compounds with TRPC6 inhibitor. HEK293-TRPC6 membrane potential dye fluorescence, FDSS. activation, % at 10 µM;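 active means ratio signal rise beyond 5 SD above unstimulated control wells' mean, seen in both duplicate runs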;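 further: plate controls were buffer EC0 wells for no effect and acetylcholine ECmax response for full effect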
* marks the source's active call; other numbers are inactive results; i = inactive; . = no result given; + = active, no number. Hits are enriched below; roughly 2.3% of the tested compounds scored in any of these assays.

SMILES	TRPC4 potent	TRPC6 inhibitor	TRPC4 act	TRPC4 block	TRPC6 act	HEK293 MPD ctr-2	HEK293 MPD ctr 2-2	TRPC4/MOR mod	TRPC4 ctr inh 2	TRPC6 block conf	TRPC6 act conf	others
Nc1cccc(C(=O)NCCNC(=O)c2cccc(N)c2)c1	i	-7.1*	i	i	i	.	.	.	.	i	i	TRPC4 spec 2=i;TRPC4 spec=i;HEK293 MPD ctr 2-1=i;HEK293 MPD ctr-1=i
C(=N\Nc1nc(Nc2ccccc2)nc(N2CCOCC2)n1)/c1c[nH]c2ccccc12	11*	-6.1*	i	i	i	i	i	-20%*	49%*	48%*	i
CCOC(=O)c1cnc2c(C(F)(F)F)cccc2c1NCCCN1CCOCC1	i	-7.2*	i	i	i	-185%*	i	-34%*	52%*	i	i
Cc1cc(N2CCN(C)CC2)nc2ccc(NC(=S)NC3CC3)cc12	i	i	i	i	i	.	.	.	.	.	.
O=C(NC1CC1)C1CCN(C2CCN(C(=O)CCOc3ccccc3)CC2)CC1	i	i	i	i	30*	246%*	i	76%*	i	i	66%*
Cc1ccc(-c2nc(N3CCN(C)CC3)c3ccccc3n2)cc1	i	-9*	i	i	i	.	.	.	.	i	i	TRPC4 spec 2=i;TRPC4 spec=-21%*;HEK293 MPD ctr 2-1=i;HEK293 MPD ctr-1=-360%*
COc1ccc(S(=O)(=O)N2CCC(C(=O)Nc3ccc(S(=O)(=O)N4CCCC4)cc3)CC2)cc1OC	i	-5.4*	i	i	i	i	i	i	i	i	i
CC(=O)c1ccc(S(=O)(=O)NC2CCSc3ccccc32)cc1 (stereo not given)	i	i	i	i	i	.	.	.	.	.	.
COc1cc(NC(N)=S)c(OC)cc1Cl	i	i	i	i	i	.	.	.	.	.	.
CCSc1ccc2cc(OC)ccc2[n+]1CC	i	-7.6*	i	i	i	.	.	.	.	62%*	i	TRPC4 spec 2=76%*;TRPC4 spec=-21%*;HEK293 MPD ctr 2-1=39%*;HEK293 MPD ctr-1=-314%*
COCc1cc(CN2CCCC(C(=O)c3cccc(C(F)(F)F)c3)C2)ccc1OC (stereo not given)	i	i	i	i	i	.	.	.	.	.	.
Cc1nc(SC(C)C(=O)NCC2CCCO2)c2cc(-c3ccccc3)sc2n1 (stereo not given)	i	i	i	i	i	.	.	.	.	.	.
COc1ccc(NC(=O)CCCCCN2C(=O)[C@@H]3Cc4ccccc4CN3C2=O)cc1Cl	i	-7.4*	i	i	i	i	i	i	i	i	i
CCN1CCN(c2cc(C)c3cc(NC(=O)CCC(=O)N4CCN(c5ccccc5)CC4)ccc3n2)CC1	i	i	i	i	i	.	.	.	.	.	.
CN1CCN(/N=C/c2nc(-c3ccccc3)n3ccccc23)CC1	i	i	i	i	i	.	.	.	.	.	.
Cc1cccc2sc(N(CCN3CCOCC3)C(=O)CCS(=O)(=O)c3ccccc3)nc12	i	i	i	i	i	.	.	.	.	.	.
c1cncc(-c2ccnc3ncnn23)c1	i	i	i	i	i	.	.	.	.	.	.
C=CCC1(N(C(C)=O)c2ccccc2)CCCCC1	i	i	i	i	i	.	.	.	.	.	.
CCOC(=O)C1CCCN(C(=O)c2cnn3c(C(F)F)cc(-c4ccc(C)cc4)nc23)C1 (stereo not given)	i	-6.2*	i	i	i	156%*	i	37%*	i	i	.
CN(C)c1ccc(/C=C/C(=O)c2cccnc2)cc1	i	i	i	i	133*	+	+	470%*	160%*	.	864%*
O=C(c1cc2nc(-c3ccco3)cc(C(F)(F)F)n2n1)N1CCN(Cc2ccccc2)CC1	i	-6.7*	i	i	i	.	.	.	.	i	i	TRPC4 spec 2=i;TRPC4 spec=5.7%*;HEK293 MPD ctr 2-1=227%*;HEK293 MPD ctr-1=2.3%*
Cc1c(OCC(=O)NCCN2CCOCC2)ccc2c3c(c(=O)oc12)CCC3	i	-5.2*	i	i	i	i	i	-14%*	i	i	i
COc1ccc2oc(=O)c(C(=O)C[n+]3cccc(C)c3)cc2c1	i	-8.4*	i	i	i	.	.	.	.	i	i	TRPC4 spec 2=i;TRPC4 spec=-12%*;HEK293 MPD ctr 2-1=i;HEK293 MPD ctr-1=-137%*
CC(C)(C)Nc1c2ccccc2nc2ccccc12	i	-8.9*	i	i	i	-202%*	i	-34%*	87%*	53%*	i
C/C(=N\OC(=O)c1c(-c2ccccc2Cl)noc1C)c1nccs1	i	i	i	i	i	.	.	.	.	.	.
